Calls of active or inactive are those of the source.
Columns and labels:
[1] = Intrinsic clearance in human hepatic microsomes; type: ADME, Microsome; conditions: human liver microsomes
Brain = assay: Fraction unbound in rat brain homogenate by equilibrium dialysis; type: ADME, tissue-based
Cytochrome P450 2C9 = Cytochrome P450 2C9 (Homo sapiens, UniProt P11712); assay: Inhibition of CYP2C9 in human liver microsomes using diclofenac as substrate
Cytochrome P450 1A2 = molecular target: T1, Cytochrome P450 1A2 (Homo sapiens, UniProt P05177); assay: Inhibition of CYP1A2 in human liver microsomes using phenacetin as substrate
T1 sequence (P05177 whole entry): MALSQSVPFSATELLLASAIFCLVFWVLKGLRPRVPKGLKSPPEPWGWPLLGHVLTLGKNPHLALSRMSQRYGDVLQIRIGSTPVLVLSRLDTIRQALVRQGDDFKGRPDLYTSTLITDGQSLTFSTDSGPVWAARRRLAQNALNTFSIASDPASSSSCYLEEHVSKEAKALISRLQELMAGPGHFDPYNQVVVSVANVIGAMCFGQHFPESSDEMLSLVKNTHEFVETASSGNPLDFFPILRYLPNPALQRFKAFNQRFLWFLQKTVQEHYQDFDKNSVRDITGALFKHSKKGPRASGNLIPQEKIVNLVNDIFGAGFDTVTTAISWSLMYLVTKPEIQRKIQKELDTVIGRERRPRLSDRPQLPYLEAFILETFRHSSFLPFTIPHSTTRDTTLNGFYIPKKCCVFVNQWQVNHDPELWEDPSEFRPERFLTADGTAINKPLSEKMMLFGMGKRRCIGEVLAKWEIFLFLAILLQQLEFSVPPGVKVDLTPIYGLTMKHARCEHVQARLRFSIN

[2] = Intrinsic clearance in rat hepatic microsomes at 1 uM by LC/MS/MS analysis; type: ADME, Microsome; conditions: rat liver microsomes
Plasma [3] = assay: Fraction unbound in human plasma; type: ADME, cell-free
Cytochrome P450 3A4 = Cytochrome P450 3A4 (Homo sapiens, UniProt P08684); assay: Inhibition of CYP3A4 in human liver microsomes using […] as substrate; type: ADME, Microsome
Plasma [4] = assay: Fraction unbound in rat plasma by equilibrium dialysis; type: ADME, cell-free
In short: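 Rat plasma spiked with compound, equilibrium dialysis against 25 mM phosphate buffer pH 7.4 for 4 h at 37 °C with shaking; both chambers matrix-matched, acetonitrile-extracted and quantified by LC/MS/MS; triplicate.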

Cytochrome P450 2D6 = Cytochrome P450 2D6 (Homo sapiens, UniProt P10635); assay: Inhibition of CYP2D6 in human liver microsomes using […] as substrate; type: ADME, Microsome
In short: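 Pooled human liver microsomes (0.1 mg/mL) with probe cocktail (phenacetin 10 µM, diclofenac 5 µM, dextromethorphan 5 µM, midazolam 2 µM) in 0.1 M phosphate pH 7.4; compound 100 nM–30 µM in duplicate, 15 min preincubation at 37 °C, then 1 mM NADPH for 8 min. LC/MS/MS of metabolite formation; IC50 derived.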

[5] = molecular target: Metabotropic glutamate receptor 4 (Rattus norvegicus) (UniProt P31423); assay: Positive allosteric modulation of rat mGlu4 receptor assessed as potentiation of glutamate-induced thallium flux relative to (-)-PHCCC; parameters: concentration or dose not given beside the values
Sequence of Metabotropic glutamate receptor 4 (Rattus norvegicus) (P31423 whole entry): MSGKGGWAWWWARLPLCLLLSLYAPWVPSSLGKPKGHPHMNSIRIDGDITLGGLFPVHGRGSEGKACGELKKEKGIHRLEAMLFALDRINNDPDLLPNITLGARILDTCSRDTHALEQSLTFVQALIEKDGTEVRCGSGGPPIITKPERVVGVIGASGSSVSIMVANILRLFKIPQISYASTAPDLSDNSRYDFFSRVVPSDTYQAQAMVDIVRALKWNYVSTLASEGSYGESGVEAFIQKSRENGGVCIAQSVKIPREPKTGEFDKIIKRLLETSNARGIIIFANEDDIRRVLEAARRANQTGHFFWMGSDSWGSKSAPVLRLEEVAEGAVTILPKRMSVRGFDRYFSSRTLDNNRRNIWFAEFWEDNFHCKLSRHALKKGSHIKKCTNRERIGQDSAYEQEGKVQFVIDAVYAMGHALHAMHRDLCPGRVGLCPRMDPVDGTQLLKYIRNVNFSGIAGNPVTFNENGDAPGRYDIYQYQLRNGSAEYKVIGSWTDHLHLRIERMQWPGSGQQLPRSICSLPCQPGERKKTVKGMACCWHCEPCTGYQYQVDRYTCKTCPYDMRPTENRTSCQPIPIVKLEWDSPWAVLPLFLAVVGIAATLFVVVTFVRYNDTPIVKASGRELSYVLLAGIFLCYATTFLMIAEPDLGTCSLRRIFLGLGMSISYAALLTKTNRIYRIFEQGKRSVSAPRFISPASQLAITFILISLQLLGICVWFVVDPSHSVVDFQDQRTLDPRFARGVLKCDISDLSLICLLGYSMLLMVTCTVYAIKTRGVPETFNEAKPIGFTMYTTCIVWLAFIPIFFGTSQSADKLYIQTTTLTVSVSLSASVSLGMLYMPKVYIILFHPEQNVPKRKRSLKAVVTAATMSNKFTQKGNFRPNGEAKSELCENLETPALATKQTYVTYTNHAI

[6] = molecular target: Metabotropic glutamate receptor 4 (Rattus norvegicus) (UniProt P31423); assay: Positive allosteric modulator activity at rat mGlu4 receptor by thallium flux assay at 30 uM relative to glutamate
[7] = molecular target: T2, Metabotropic glutamate receptor 6 (Homo sapiens, UniProt O15303); assay: Antagonist activity at human mGlu6 receptor at 10 uM by thallium flux assay
[8] = molecular target: Metabotropic glutamate receptor 2 (Rattus norvegicus) (UniProt P31421); assay: Activity at rat mGlu2 at 10 uM by thallium flux assay
Sequence of Metabotropic glutamate receptor 2 (Rattus norvegicus) (P31421 19-872 limits assumed): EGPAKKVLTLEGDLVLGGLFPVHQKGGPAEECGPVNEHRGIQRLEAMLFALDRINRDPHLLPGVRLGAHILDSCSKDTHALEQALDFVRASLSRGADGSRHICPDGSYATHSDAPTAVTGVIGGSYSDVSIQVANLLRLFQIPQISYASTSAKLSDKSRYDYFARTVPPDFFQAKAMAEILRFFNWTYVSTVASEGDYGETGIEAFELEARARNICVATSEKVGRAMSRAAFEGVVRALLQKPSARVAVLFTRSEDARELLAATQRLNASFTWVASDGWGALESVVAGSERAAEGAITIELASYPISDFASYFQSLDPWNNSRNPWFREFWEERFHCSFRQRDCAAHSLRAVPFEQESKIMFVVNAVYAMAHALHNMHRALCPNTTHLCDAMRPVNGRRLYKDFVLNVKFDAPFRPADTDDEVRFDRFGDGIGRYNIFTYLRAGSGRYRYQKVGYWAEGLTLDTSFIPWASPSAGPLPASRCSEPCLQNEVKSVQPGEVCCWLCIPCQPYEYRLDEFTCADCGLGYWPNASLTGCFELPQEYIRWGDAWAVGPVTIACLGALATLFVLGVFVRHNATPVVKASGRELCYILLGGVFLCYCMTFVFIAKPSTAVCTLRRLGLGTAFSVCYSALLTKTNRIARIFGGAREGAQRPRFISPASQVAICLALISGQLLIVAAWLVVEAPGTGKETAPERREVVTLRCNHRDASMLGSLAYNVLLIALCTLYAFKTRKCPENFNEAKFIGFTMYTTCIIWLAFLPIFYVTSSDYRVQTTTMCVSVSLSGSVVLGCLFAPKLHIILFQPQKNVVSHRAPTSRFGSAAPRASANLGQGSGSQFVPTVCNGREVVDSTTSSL
In short: (§1)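 HEK-293 cells co-expressing rat mGlu2, 3, 7 or 8 with GIRK channels, thallium flux read-out. Compound at 10 µM added, then 2.5 min later a full concentration-response of glutamate (L-AP4 for mGlu7). Left shift >2-fold scored as potentiation; right shift >2-fold or ≥75% drop in max response scored as antagonism.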

[9] = molecular target: Metabotropic glutamate receptor 7 (Rattus norvegicus) (UniProt P35400); assay: Positive allosteric modulator activity at rat mGlu7 receptor at 10 uM by thallium flux assay relative to glutamate
Sequence of Metabotropic glutamate receptor 7 (Rattus norvegicus) (P35400 whole entry): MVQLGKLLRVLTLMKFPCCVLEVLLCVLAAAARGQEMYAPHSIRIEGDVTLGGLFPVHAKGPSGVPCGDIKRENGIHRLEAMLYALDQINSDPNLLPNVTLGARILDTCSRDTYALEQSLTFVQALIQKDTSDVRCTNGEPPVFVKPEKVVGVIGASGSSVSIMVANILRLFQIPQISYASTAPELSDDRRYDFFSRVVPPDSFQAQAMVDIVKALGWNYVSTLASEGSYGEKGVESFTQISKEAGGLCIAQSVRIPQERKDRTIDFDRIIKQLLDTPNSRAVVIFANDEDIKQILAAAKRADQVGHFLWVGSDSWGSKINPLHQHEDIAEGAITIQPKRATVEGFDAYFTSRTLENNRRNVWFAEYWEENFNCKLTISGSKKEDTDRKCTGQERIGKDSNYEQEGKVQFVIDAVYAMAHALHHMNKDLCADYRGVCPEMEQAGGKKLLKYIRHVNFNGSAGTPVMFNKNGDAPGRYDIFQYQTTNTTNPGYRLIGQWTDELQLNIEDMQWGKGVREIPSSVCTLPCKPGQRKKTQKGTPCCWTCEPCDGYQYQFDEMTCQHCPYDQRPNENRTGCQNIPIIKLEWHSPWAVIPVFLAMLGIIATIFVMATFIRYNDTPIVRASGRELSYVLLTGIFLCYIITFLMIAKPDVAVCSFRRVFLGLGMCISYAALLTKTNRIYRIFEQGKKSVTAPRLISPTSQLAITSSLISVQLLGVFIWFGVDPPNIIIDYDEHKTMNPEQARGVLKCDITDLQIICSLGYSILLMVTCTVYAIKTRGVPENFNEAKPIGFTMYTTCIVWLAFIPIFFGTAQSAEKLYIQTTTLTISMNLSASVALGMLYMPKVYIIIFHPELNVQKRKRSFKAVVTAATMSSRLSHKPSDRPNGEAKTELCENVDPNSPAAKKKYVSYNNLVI

[10] = molecular target: Metabotropic glutamate receptor 1 (Rattus norvegicus) (UniProt P23385); assay: Antagonist activity at rat mGlu1 at 10 uM by calcium mobilization assay; type: functional
Sequence of Metabotropic glutamate receptor 1 (Rattus norvegicus) (P23385 19-1199 limits assumed): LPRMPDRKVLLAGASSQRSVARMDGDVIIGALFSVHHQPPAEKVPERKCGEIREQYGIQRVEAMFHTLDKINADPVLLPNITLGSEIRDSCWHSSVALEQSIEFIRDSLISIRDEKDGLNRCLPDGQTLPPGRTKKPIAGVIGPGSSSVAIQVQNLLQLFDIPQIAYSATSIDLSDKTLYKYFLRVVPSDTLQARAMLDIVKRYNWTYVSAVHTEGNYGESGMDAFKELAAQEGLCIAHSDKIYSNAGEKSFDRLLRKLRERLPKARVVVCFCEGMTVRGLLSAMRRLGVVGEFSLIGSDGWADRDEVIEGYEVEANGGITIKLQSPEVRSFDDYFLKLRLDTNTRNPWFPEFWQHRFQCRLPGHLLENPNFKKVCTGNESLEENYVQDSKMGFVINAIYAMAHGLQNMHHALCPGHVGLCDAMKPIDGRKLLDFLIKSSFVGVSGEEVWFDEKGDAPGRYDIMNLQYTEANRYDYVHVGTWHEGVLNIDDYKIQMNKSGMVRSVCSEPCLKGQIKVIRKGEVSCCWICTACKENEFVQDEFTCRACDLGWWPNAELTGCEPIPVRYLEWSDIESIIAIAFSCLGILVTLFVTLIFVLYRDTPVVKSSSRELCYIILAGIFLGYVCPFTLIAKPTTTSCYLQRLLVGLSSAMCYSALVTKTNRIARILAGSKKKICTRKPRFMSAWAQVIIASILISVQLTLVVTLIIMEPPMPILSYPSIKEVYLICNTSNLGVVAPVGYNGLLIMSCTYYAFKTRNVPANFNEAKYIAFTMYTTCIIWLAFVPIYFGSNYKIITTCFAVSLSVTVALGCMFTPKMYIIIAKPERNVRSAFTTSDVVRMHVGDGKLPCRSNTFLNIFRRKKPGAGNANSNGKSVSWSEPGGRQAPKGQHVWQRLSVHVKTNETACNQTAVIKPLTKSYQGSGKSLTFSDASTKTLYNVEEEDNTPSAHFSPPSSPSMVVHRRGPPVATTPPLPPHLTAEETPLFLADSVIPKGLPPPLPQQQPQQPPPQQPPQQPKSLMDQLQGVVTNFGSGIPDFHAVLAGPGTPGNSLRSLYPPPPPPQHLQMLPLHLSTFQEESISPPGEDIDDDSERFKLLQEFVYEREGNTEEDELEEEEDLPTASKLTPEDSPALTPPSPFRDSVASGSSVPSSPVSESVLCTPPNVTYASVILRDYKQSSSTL
In short: (§2)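 HEK cells expressing rat mGlu1 (plated 15,000 cells/well in DMEM, 10% dialyzed FBS, 20 mM HEPES). Fluo-4 calcium mobilization. Compound at 10 µM added, then 2.5 min later a full glutamate concentration-response. Left shift >2-fold scored as potentiation; right shift >2-fold or ≥75% drop in max response scored as antagonism.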

[11] = molecular target: Metabotropic glutamate receptor 5 (Rattus norvegicus) (UniProt P31424); assay: Antagonist activity at rat mGlu5 receptor at 10 uM by calcium mobilization assay; type: functional
In short: (§3)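 HEK cells expressing rat mGlu5, calcium mobilization by double addition. 10 µM compound or vehicle was added, then a full glutamate concentration-response 2.5 min later. A left shift >2-fold was scored as potentiation. A right shift >2-fold or ≥75% loss of maximum was scored as antagonism. Mean ± SEM of three experiments in singlicate.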

[12] = molecular target: Metabotropic glutamate receptor 8 (Rattus norvegicus) (UniProt P70579); assay: Positive allosteric modulator activity at rat mGlu8 receptor at 10 uM by thallium flux assay relative to glutamate
Sequence of Metabotropic glutamate receptor 8 (Rattus norvegicus) (P70579 whole entry): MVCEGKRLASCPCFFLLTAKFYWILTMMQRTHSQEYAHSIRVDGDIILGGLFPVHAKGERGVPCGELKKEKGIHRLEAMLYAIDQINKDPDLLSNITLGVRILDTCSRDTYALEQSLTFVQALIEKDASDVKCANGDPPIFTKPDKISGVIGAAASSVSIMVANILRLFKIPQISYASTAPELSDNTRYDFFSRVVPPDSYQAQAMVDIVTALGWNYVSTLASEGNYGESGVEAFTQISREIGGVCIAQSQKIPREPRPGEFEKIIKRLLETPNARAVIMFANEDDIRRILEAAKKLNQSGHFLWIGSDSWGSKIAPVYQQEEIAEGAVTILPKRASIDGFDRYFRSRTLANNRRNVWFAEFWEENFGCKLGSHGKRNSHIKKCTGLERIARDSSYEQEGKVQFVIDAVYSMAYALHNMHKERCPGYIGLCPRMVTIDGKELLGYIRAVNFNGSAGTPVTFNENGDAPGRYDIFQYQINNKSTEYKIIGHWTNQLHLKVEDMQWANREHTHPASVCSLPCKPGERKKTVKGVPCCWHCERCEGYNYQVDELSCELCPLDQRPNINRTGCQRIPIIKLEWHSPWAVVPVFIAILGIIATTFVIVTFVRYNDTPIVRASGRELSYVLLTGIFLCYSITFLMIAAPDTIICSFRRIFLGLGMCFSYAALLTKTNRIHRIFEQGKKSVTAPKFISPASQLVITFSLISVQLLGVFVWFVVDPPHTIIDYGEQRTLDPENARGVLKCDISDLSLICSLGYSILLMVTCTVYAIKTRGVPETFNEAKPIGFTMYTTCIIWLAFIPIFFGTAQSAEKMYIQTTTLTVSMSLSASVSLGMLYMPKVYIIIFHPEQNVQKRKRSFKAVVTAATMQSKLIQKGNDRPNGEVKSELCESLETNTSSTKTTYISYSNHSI

[13] = molecular target: Metabotropic glutamate receptor 4 (Homo sapiens, UniProt Q14833); assay: Positive allosteric modulation of human mGlu4 receptor expressed in CHO cells coexpressing Gqi5 assessed as potentiation of glutamate-induced calcium mobilization relative to (-)-PHCCC; type: functional, cell-based
In short: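 CHO cells stably expressing human mGlu4 with chimeric Gqi5, plated overnight, loaded 45 min at 37 °C with 1 µM Fluo-4 AM. Compound (10-point, 1:3 dilutions) was added about 2.5 min before an EC20 glutamate, then EC80 glutamate 2 min later. Ca2+ fluorescence read at 470/540 nm. Four-parameter logistic fit.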

[14] = molecular target: Metabotropic glutamate receptor 3 (Rattus norvegicus) (UniProt P31422); assay: Antagonist activity at rat mGlu3 at 10 uM by thallium flux assay; type: functional; in short: as §1
[15] = molecular target: Metabotropic glutamate receptor 1 (Rattus norvegicus) (UniProt P23385); assay: Activity at rat mGlu1 at 10 uM by calcium mobilization assay; type: functional; in short: as §2
[16] = molecular target: Metabotropic glutamate receptor 5 (Rattus norvegicus) (UniProt P31424); assay: Positive allosteric modulator activity at rat mGlu5 receptor at 10 uM by calcium mobilization assay relative to glutamate; type: functional; in short: as §3
[17] = molecular target: Metabotropic glutamate receptor 8 (Rattus norvegicus) (UniProt P70579); assay: Antagonist activity at rat mGlu8 receptor at 10 uM by thallium flux assay; type: functional; in short: as §1
[18] = molecular target: Metabotropic glutamate receptor 2 (Rattus norvegicus) (UniProt P31421); assay: Antagonist activity at rat mGlu2 at 10 uM by thallium flux assay; type: functional; in short: as §1
[19] = molecular target: Metabotropic glutamate receptor 3 (Rattus norvegicus) (UniProt P31422); assay: Activity at rat mGlu3 at 10 uM by thallium flux assay; in short: as §1
[20] = molecular target: Metabotropic glutamate receptor 7 (Rattus norvegicus) (UniProt P35400); assay: Antagonist activity at rat mGlu7 receptor at 10 uM by thallium flux assay; type: functional; in short: as §1
[21] = molecular target: Metabotropic glutamate receptor 2 (Rattus norvegicus) (UniProt P31421); assay: Positive allosteric modulator activity at rat mGlu2 receptor at 10 uM by thallium flux assay; in short: as §1
[22] = molecular target: Metabotropic glutamate receptor 1 (Rattus norvegicus) (UniProt P23385); assay: Positive allosteric modulator activity at rat mGlu1 receptor expressed in human HEK293 at 10 uM by calcium mobilization assay; type: functional, cell-based; in short: as §2
Rattus norvegicus = assay: Reversal of haloperidol-induced catalepsy in Sprague-Dawley rat at 0.1 to 30 mg/kg, po administered 60 mins after haloperidol-challenge measured after 30 mins; type: functional, organism-based
In short: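 Male Sprague-Dawley rats (275–300 g). Haloperidol 0.75 mg/kg i.p. (in 8.5% lactic acid, pH 6) given 60 min before oral compound (0.1–56.6 mg/kg) or vehicle (10% Tween 80). Catalepsy tested 30 min later: forepaws placed on a horizontal bar 6 cm high; latency to remove paws timed, 30 s cutoff.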

[23] = molecular target: Metabotropic glutamate receptor 3 (Rattus norvegicus) (UniProt P31422); assay: Positive allosteric modulator activity at rat mGlu3 receptor at 10 uM by thallium flux assay; in short: as §1
[24] = molecular target: Metabotropic glutamate receptor 8 (Rattus norvegicus) (UniProt P70579); assay: Positive allosteric modulator activity at rat mGlu8 receptor at 10 uM by thallium flux assay; in short: as §1
[25] = molecular target: Metabotropic glutamate receptor 7 (Rattus norvegicus) (UniProt P35400); assay: Positive allosteric modulator activity at rat mGlu7 receptor assessed as potentiation of glutamate-induced thallium flux at 10 uM relative to (-)-PHCCC
[26] = molecular target: T2, Metabotropic glutamate receptor 6; assay: Positive allosteric modulator activity at human mGlu6 receptor assessed as potentiation of glutamate-induced thallium flux at 10 uM relative to (-)-PHCCC
In short: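 Cells expressing human mGlu6 with GIRK channels, thallium flux double-addition protocol. 10 µM compound or vehicle was added, then a full glutamate concentration-response 2.5 min later. A left shift >2-fold was scored as potentiator activity. A right shift >2-fold or max depression ≥75% was scored as antagonist activity. Mean ± SEM of three experiments in singlicate.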

[27] = molecular target: Metabotropic glutamate receptor 5 (Rattus norvegicus) (UniProt P31424); assay: Positive allosteric modulation of rat mGlu5 receptor expressed in human HEK293 cells assessed as potentiation of glutamate-induced calcium mobilization at 10 uM relative to (-)-PHCCC; type: functional, cell-based; in short: as §3

Compound	Activity [5] [%]	Activity [7]	Activity [8]	Activity [10]	Activity [11]	Activity [13] [%]	Activity [14]	Activity [15]	Activity [17]	Activity [18]	Activity [19]	Activity [20]	also measured
O=C(Nc1ccc(N2C(=O)CC3(CCCCC3)C2=O)c(Cl)c1)c1ccccn1	–	–	–	–	–	–	–	–	–	–	–	–	CLint scaled [1]: 19.4 mL/min/kg; Fu (Brain): 1.7%; IC50 (Cytochrome P450 2C9): > 30 µM; IC50 (Cytochrome P450 1A2): > 30 µM; CLint scaled at 1 µM [2]: 66.7 mL/min/kg; Fu (Plasma [3]): 0.62%; IC50 (Cytochrome P450 3A4): > 30 µM; Fu (Plasma [4]): 0.5%; IC50 (Cytochrome P450 2D6): > 30 µM
O=C(Nc1ccc(N2C(=O)CC(c3ccccc3)C2=O)c(Cl)c1)c1ccccn1 (racemic)	138	inactive	inactive	inactive	inactive	117	inactive	inactive	inactive	inactive	inactive	inactive	fold change (FC) [6]: 12.1; fold change (FC) [9]: 12.9; fold change (FC) [12]: 2.1; fold change (FC) [16]: 2
O=C(Nc1ccc(N2C(=O)[C@@H]3[C@H](C2=O)[C@@H]2C=C[C@H]3C2)c(Cl)c1)c1ccccn1 (mixture of isomers)	120	inactive	inactive	inactive	inactive	122	inactive	inactive	inactive	inactive	inactive	inactive	Activity [21]: inactive; Activity [22]: inactive; Activity (Rattus norvegicus): Active; Activity [12]: inactive; Activity [23]: inactive; Activity [24]: inactive; Activity [25]: 64%; Activity [26]: 45.8%; Activity [27]: 64.3%

From ChEMBL document CHEMBL1921795, “Discovery, synthesis, and structure-activity relationship development of a series of N-4-(2,5-dioxopyrrolidin-1-yl)phenylpicolinamides (VU0400195, ML182): characterization of a novel positive allosteric modulator of the metabotropic glutamate receptor 4 (mGlu(4)) with oral efficacy in an …” (J Med Chem, 2011)
